Measured values: ChEMBL document CHEMBL3734675, “Synthesis, antimycobacterial and antibacterial activity of fluoroquinolone derivatives containing an 3-alkoxyimino-4-(cyclopropylanimo)methylpyrrolidine moiety” (2015)
≈ marks a conversion by molar mass, not a printed value.

Experiments:
Format in all cases: functional
Pseudomonas aeruginosa [1] = assay: Antibacterial activity against Pseudomonas aeruginosa 14-15 after 18 to 24 hrs by two-fold serial dilution method
Outline: (§1)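 Twofold serial dilution in agar media against Gram-positive and Gram-negative strains. Plates incubated at 35 °C for 18–24 h. MIC read as the lowest compound concentration giving complete inhibition of bacterial growth.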

[2] = system: Staphylococcus epidermidis; assay: Antibacterial activity against methicillin-resistant Staphylococcus epidermidis 14-22 after 18 to 24 hrs by two-fold serial dilution method
Outline: (§2)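 Agar media, standard twofold serial dilution. MIC is the lowest concentration giving complete inhibition of bacterial growth after incubation at 35 °C for 18–24 h. Ciprofloxacin and levofloxacin were run as comparators.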

Staphylococcus aureus [3] = assay: Antibacterial activity against methicillin-sensitive Staphylococcus aureus 14-4 after 18 to 24 hrs by two-fold serial dilution method; outline: as §1
Pseudomonas aeruginosa [4] = assay: Antibacterial activity against Pseudomonas aeruginosa 14-16 after 18 to 24 hrs by two-fold serial dilution method; outline: as §1
Klebsiella pneumoniae [5] = assay: Antibacterial activity against Klebsiella pneumoniae 14-2 after 18 to 24 hrs by two-fold serial dilution method; outline: as §1
Enterococcus faecium [6] = assay: Antibacterial activity against Enterococcus faecium 14-2 after 18 to 24 hrs by two-fold serial dilution method; outline: as §1
Escherichia coli [7] = assay: Antibacterial activity against extended-spectrum beta-lactamase producing Escherichia coli 14-2 after 18 to 24 hrs by two-fold serial dilution method; outline: as §1
Staphylococcus aureus [8] = assay: Antibacterial activity against methicillin-resistant Staphylococcus aureus 14-4 after 18 to 24 hrs by two-fold serial dilution method; outline: as §2
Escherichia coli [9] = assay: Antibacterial activity against Escherichia coli 14-2 after 18 to 24 hrs by two-fold serial dilution method; outline: as §1
[10] = system: Staphylococcus epidermidis; assay: Antibacterial activity against methicillin-resistant Staphylococcus epidermidis 14-37 after 18 to 24 hrs by two-fold serial dilution method; outline: as §2
Staphylococcus aureus [11] = assay: Antibacterial activity against methicillin-sensitive Staphylococcus aureus 14-1 after 18 to 24 hrs by two-fold serial dilution method; outline: as §1
Escherichia coli [12] = assay: Antibacterial activity against extended-spectrum beta-lactamase producing Escherichia coli 14-1 after 18 to 24 hrs by two-fold serial dilution method; outline: as §1
Klebsiella pneumoniae [13] = assay: Antibacterial activity against extended-spectrum beta-lactamase producing Klebsiella pneumoniae 14-18 after 18 to 24 hrs by two-fold serial dilution method; outline: as §1
[14] = system: Staphylococcus epidermidis; assay: Antibacterial activity against methicillin-resistant Staphylococcus epidermidis 14-39 after 18 to 24 hrs by two-fold serial dilution method; outline: as §2
Staphylococcus aureus [15] = assay: Antibacterial activity against Staphylococcus aureus CMCC 26003 after 18 to 24 hrs by two-fold serial dilution method; outline: as §1
Staphylococcus aureus [16] = assay: Antibacterial activity against methicillin-resistant Staphylococcus aureus 14-5 after 18 to 24 hrs by two-fold serial dilution method; outline: as §2
Staphylococcus aureus [17] = assay: Antibacterial activity against methicillin-sensitive Staphylococcus aureus 14-3 after 18 to 24 hrs by two-fold serial dilution method; outline: as §1
Klebsiella pneumoniae [18] = assay: Antibacterial activity against Klebsiella pneumoniae 14-4 after 18 to 24 hrs by two-fold serial dilution method; outline: as §1
Klebsiella pneumoniae [19] = assay: Antibacterial activity against Klebsiella pneumoniae 14-3 after 18 to 24 hrs by two-fold serial dilution method; outline: as §1
Enterococcus faecalis [20] = assay: Antibacterial activity against Enterococcus faecalis 14-1 after 18 to 24 hrs by two-fold serial dilution method; outline: as §1
Klebsiella pneumoniae [21] = assay: Antibacterial activity against Klebsiella pneumoniae 14-1 after 18 to 24 hrs by two-fold serial dilution method; outline: as §1
Pseudomonas aeruginosa [22] = assay: Antibacterial activity against Pseudomonas aeruginosa 14-14 after 18 to 24 hrs by two-fold serial dilution method; outline: as §1
Klebsiella pneumoniae [23] = assay: Antibacterial activity against extended-spectrum beta-lactamase producing Klebsiella pneumoniae 14-17 after 18 to 24 hrs by two-fold serial dilution method; outline: as §1
Escherichia coli [24] = assay: Antibacterial activity against Escherichia coli 14-1 after 18 to 24 hrs by two-fold serial dilution method; outline: as §1
[25] = system: Staphylococcus epidermidis; assay: Antibacterial activity against methicillin-resistant Staphylococcus epidermidis 14-21 after 18 to 24 hrs by two-fold serial dilution method; outline: as §2
Streptococcus pneumoniae = assay: Antibacterial activity against methicillin-resistant Streptococcus pneumoniae ATCC 19615 after 18 to 24 hrs by two-fold serial dilution method; outline: as §2
Enterococcus faecium [26] = assay: Antibacterial activity against Enterococcus faecium 14-5 after 18 to 24 hrs by two-fold serial dilution method; outline: as §1
Enterococcus faecalis [27] = assay: Antibacterial activity against Enterococcus faecalis 14-2 after 18 to 24 hrs by two-fold serial dilution method; outline: as §1
Escherichia coli [28] = assay: Antibacterial activity against Escherichia coli ATCC 25922 after 18 to 24 hrs by two-fold serial dilution method; outline: as §1
Klebsiella pneumoniae [29] = assay: Antibacterial activity against extended-spectrum beta-lactamase producing Klebsiella pneumoniae 14-19 after 18 to 24 hrs by two-fold serial dilution method; outline: as §1
Enterococcus faecium [30] = assay: Antibacterial activity against Enterococcus faecium 14-6 after 18 to 24 hrs by two-fold serial dilution method; outline: as §1
[31] = system: Staphylococcus epidermidis; assay: Antibacterial activity against methicillin-sensitive Staphylococcus epidermidis 14-2 after 18 to 24 hrs by two-fold serial dilution method; outline: as §1
Pseudomonas aeruginosa [32] = assay: Antibacterial activity against Pseudomonas aeruginosa ATCC 27853 after 18 to 24 hrs by two-fold serial dilution method; outline: as §1
Pseudomonas aeruginosa [33] = assay: Antibacterial activity against Pseudomonas aeruginosa 14-9 after 18 to 24 hrs by two-fold serial dilution method; outline: as §1

Structure (SMILES) | MIC (Pseudomonas aeruginosa [1]) | MIC [2] | MIC (Staphylococcus aureus [3]) | MIC (Pseudomonas aeruginosa [4]) | MIC (Klebsiella pneumoniae [5]) | MIC (Enterococcus faecium [6]) | MIC (Escherichia coli [7]) | MIC (Staphylococcus aureus [8]) | MIC (Escherichia coli [9]) | MIC [10] | MIC (Staphylococcus aureus [11]) | MIC (Escherichia coli [12]) | MIC (Klebsiella pneumoniae [13]) | MIC [14] | MIC (Staphylococcus aureus [15]) | MIC (Staphylococcus aureus [16]) | MIC (Staphylococcus aureus [17]) | MIC (Klebsiella pneumoniae [18]) | MIC (Klebsiella pneumoniae [19]) | MIC (Enterococcus faecalis [20]) | further results
CO/N=C1/CN(c2c(F)cc3c(=O)c(C(=O)O)cn4c3c2OC[C@@H]4C)CC1CNC1CC1 (stereo partly drawn) | > 64 µg/mL | > 64 µg/mL | 16 µg/mL (≈ 36 µM) | 64 µg/mL (≈ 144 µM) | 32 µg/mL (≈ 72 µM) | > 64 µg/mL | > 64 µg/mL | > 64 µg/mL | > 64 µg/mL | 64 µg/mL (≈ 144 µM) | 64 µg/mL (≈ 144 µM) | > 64 µg/mL | 4 µg/mL (≈ 9 µM) | > 64 µg/mL | 4 µg/mL (≈ 9 µM) | 64 µg/mL (≈ 144 µM) | 16 µg/mL (≈ 36 µM) | > 64 µg/mL | > 64 µg/mL | > 64 µg/mL | MIC (Klebsiella pneumoniae [21]): 32 µg/mL (≈ 72 µM); MIC (Pseudomonas aeruginosa [22]): > 64 µg/mL; MIC (Klebsiella pneumoniae [23]): 4 µg/mL (≈ 9 µM); MIC (Escherichia coli [24]): > 64 µg/mL; MIC [25]: > 64 µg/mL; MIC (Streptococcus pneumoniae): 8 µg/mL (≈ 18 µM); MIC (Enterococcus faecium [26]): 64 µg/mL (≈ 144 µM); MIC (Enterococcus faecalis [27]): 16 µg/mL (≈ 36 µM); MIC (Escherichia coli [28]): 0.5 µg/mL (≈ 1.12 µM); MIC (Klebsiella pneumoniae [29]): 8 µg/mL (≈ 18 µM); MIC (Enterococcus faecium [30]): > 128 µg/mL; MIC [31]: > 64 µg/mL; MIC (Pseudomonas aeruginosa [32]): 64 µg/mL (≈ 144 µM); MIC (Pseudomonas aeruginosa [33]): 64 µg/mL (≈ 144 µM)
CC1(CNC2CC2)CN(c2nc3c(cc2F)c(=O)c(C(=O)O)cn3[C@@H]2C[C@@H]2F)C/C1=N/OCc1ccccc1 (stereo partly drawn) | 64 µg/mL (≈ 119 µM) | 16 µg/mL (≈ 29.8 µM) | 8 µg/mL (≈ 14.9 µM) | 64 µg/mL (≈ 119 µM) | 64 µg/mL (≈ 119 µM) | 16 µg/mL (≈ 29.8 µM) | > 64 µg/mL | 16 µg/mL (≈ 29.8 µM) | > 64 µg/mL | 16 µg/mL (≈ 29.8 µM) | 8 µg/mL (≈ 14.9 µM) | 32 µg/mL (≈ 59.5 µM) | 64 µg/mL (≈ 119 µM) | 32 µg/mL (≈ 59.5 µM) | 0.125 µg/mL (≈ 0.233 µM) | 16 µg/mL (≈ 29.8 µM) | 2 µg/mL (≈ 3.72 µM) | > 64 µg/mL | 64 µg/mL (≈ 119 µM) | 64 µg/mL (≈ 119 µM) | MIC (Klebsiella pneumoniae [21]): 64 µg/mL (≈ 119 µM); MIC (Pseudomonas aeruginosa [22]): 64 µg/mL (≈ 119 µM); MIC (Klebsiella pneumoniae [23]): 64 µg/mL (≈ 119 µM); MIC (Escherichia coli [24]): > 64 µg/mL; MIC [25]: 16 µg/mL (≈ 29.8 µM); MIC (Streptococcus pneumoniae): 1 µg/mL (≈ 1.86 µM); MIC (Enterococcus faecium [26]): 32 µg/mL (≈ 59.5 µM); MIC (Enterococcus faecalis [27]): 2 µg/mL (≈ 3.72 µM); MIC (Escherichia coli [28]): 4 µg/mL (≈ 7.44 µM); MIC (Klebsiella pneumoniae [29]): > 64 µg/mL; MIC (Enterococcus faecium [30]): 32 µg/mL (≈ 59.5 µM); MIC [31]: 64 µg/mL (≈ 119 µM); MIC (Pseudomonas aeruginosa [32]): 64 µg/mL (≈ 119 µM); MIC (Pseudomonas aeruginosa [33]): 32 µg/mL (≈ 59.5 µM)
